Calls of active or inactive are those of the source. The rule behind the calls is not given here.
Assays:
HCT-116 [1] = assay: Induction of cell cycle arrest in human HCT-116 cells assessed as accumulation of cells at G0/G1 phase measured after 72 hrs by PI staining based flow cytometry analysis; assay type: functional; conditions: dose 1-4 µM
Outline: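 HCT116 cells treated at 0-4 uM for 72 h. Cell-cycle distribution measured by flow cytometry and G0/G1 percentage recorded.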

Quadruplex DNA [2] = assay: Binding affinity to Mito 0.5-16 G4 DNA (unknown origin) assessed as change in melting temperature at 5 uM by circular dichroism spectroscopic analysis; assay type: nucleic-acid assay
HCT-116 [3] = assay: Inhibition of cell proliferation in human HCT-116 cells at upto 4 uM measured after 7 days by colony formation assay; assay type: functional, cell-based; conditions: time 7.0 day
Outline: (§1)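 Colony formation: HCT116 cells treated for 7 days at 0, 1, 2 or 4 uM, colonies counted and quantified; mean ± SD.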

Quadruplex DNA [4] = assay: Binding affinity to Mito 0.5-16 G4 DNA (unknown origin) assessed as increase in CD signal at 5 uM at 290 nM by circular dichroism spectroscopic analysis; assay type: nucleic-acid assay
[5] = Toxicity in BALB/c nude mouse assessed as change in lymphocyte count at 5 mg/kg, iv administered every two days for 16 days; assay type: organism-based; conditions: in vivo, 384 h, time 16 day
Outline: (§2)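 HCT116 xenograft-bearing male Balb/c nude mice (6/group) dosed iv at 5 mg/kg every two days or with PBS. Whole blood collected at sacrifice on day 16 for hematology parameters.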

[6] = Drug localization in nucleus of living human HCT-116 cells assessed as colocalization at 4 uM incubated for 1 hr by Hoechst33342 staining based analysis; assay type: ADME, subcellular; conditions: hct-116, 1 h
Cell membrane = assay: Induction of mitochondrial membrane potential depolarization in human HCT-116 cells assessed as […] in TMRE fluorescence incubated for 48 hrs by TMRE staining based analysis; assay type: cell membranes; conditions: dose <= 4.0 µM
[7] = Antiproliferative activity against human BJ cells measured after 48 hrs by MTT assay; assay type: toxicity, cell-based; conditions: BJ cells
Outline: (§3)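 Cells exposed to the ligands for 48 h. Viability was read by MTT, and the IC50 was derived from the response.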

HCT-116 [8] = assay: Antitumor activity against human HCT-116 cells xenografted in Balb/c nude mouse model assessed as induction of apoptosis at 5 mg/kg, iv administered every two days for 16 days by TUNEL staining based analysis; assay type: functional, organism-based; conditions: time 16.0 day
Outline: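 Tumours came from HCT116-xenografted male Balb/c nude mice given 5 mg/kg i.v. every two days, or PBS, for 16 days. Tumour tissue sections were stained by TUNEL for apoptosis and by Ki67 immunofluorescence for proliferation, then compared with the control group.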

[9] = Toxicity in BALB/c nude mouse assessed as effect on kidney at 5 mg/kg, iv measured after 16 hrs post injection by H and E staining based analysis; assay type: organism-based; conditions: in vivo
Quadruplex DNA [10] = assay: Binding affinity to Mito 55 G4 DNA (unknown origin) assessed as change in melting temperature at 5 uM by circular dichroism spectroscopic analysis; assay type: nucleic-acid assay
LoVo = assay: Antiproliferative activity against human LoVo cells measured after 48 hrs by MTT assay; assay type: functional, cell-based; outline: as §3
HFF-1 [11] = assay: Downregulation of ND1 gene expression in human HFF-1 cells at 0 to 4 uM measured after 48 hrs by q-PCR analysis; assay type: functional, cell-based; conditions: dose 0-4 µM
HCT-116 [12] = assay: Inhibition of cell proliferation in human HCT-116 cells at 4 uM measured after 7 days by colony formation assay relative to control; assay type: functional; conditions: HCT-116, 168 h, time 7 day; outline: as §1
HCT-116 [13] = assay: Downregulation of ND3 protein level in human HCT-116 cells at upto 4 uM incubated for 48 hrs by Western blot analysis; assay type: functional, cell-based
Quadruplex DNA [14] = assay: Binding affinity to Mito 78 G4 DNA (unknown origin) assessed as change in melting temperature at 5 uM by circular dichroism spectroscopic analysis; assay type: nucleic-acid assay
HFF-1 [15] = assay: Induction of morphological changes in human HFF-1 cells at 4 uM by microscopy based analysis; assay type: functional, cell-based
Outline: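 HCT116 and HFF1 cells treated with ligand at 4 uM alongside untreated controls. Morphology examined by microscopy at 100x.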

HCT-116 [16] = assay: Antitumor activity against human HCT-116 cells xenografted in Balb/c nude mouse model assessed as inhibition of tumor growth at 5 mg/kg, iv administered every two days for 16 days; assay type: functional, organism-based; conditions: time 16.0 day
Outline: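 Male Balb/c nude mice carrying HCT116 xenografts, 6 per group. Dosing was intravenous every two days at 5 mg/kg, with a PBS-injected control group. Body weight and tumour growth were tracked. Tumours were excised and weighed after 16 days.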

DNA [17] = assay: Binding affinity to HP19 DNA (non-G4 DNA) (unknown origin) assessed as dissociation constant measured upto 450 secs by surface plasmon resonance assay; assay type: nucleic-acid assay
Outline: (§4)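 Surface plasmon resonance in buffer at 25 °C. Four G4-mtDNAs (Mito 78, Mito 55, Mito 29, Mito 0.5-16) and the hairpin HP19 served as substrates. Kd was derived from the sensorgrams.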

Quadruplex DNA [18] = assay: Binding affinity to mito 0.5-16 G4 DNA (unknown origin) assessed as dissociation constant measured upto 450 secs by surface plasmon resonance assay; assay type: nucleic-acid assay; outline: as §4
DNA [19] = assay: Binding affinity to HP19 DNA (non-G4 DNA) (unknown origin) assessed as increase in CD signal at 5 uM by circular dichroism spectroscopic analysis; assay type: nucleic-acid assay
Quadruplex DNA [20] = assay: Binding affinity to mito 29 G4 DNA (unknown origin) assessed as dissociation constant measured upto 450 secs by surface plasmon resonance assay; assay type: nucleic-acid assay; outline: as §4
HCT-116 [21] = assay: Downregulation of mitochondrial respiratory chain complex II level in human HCT-116 cells at upto 4 uM measured after 48 hrs by Western blot analysis; assay type: functional, cell-based
DNA [22] = assay: Binding affinity to SS19 DNA (non-G4 DNA) (unknown origin) assessed as dissociation constant measured upto 150 secs by isothermal titration calorimetry assay; assay type: nucleic-acid assay
HCT-116 [23] = assay: Downregulation of ATP8 mRNA level in human HCT-116 cells at 0 to 4 uM measured after 48 hrs by qRT-PCR analysis; assay type: functional, cell-based; conditions: dose 0-4 µM
[24] = Toxicity in BALB/c nude mouse assessed as change in mean platelet volume at 5 mg/kg, iv administered every two days for 16 days; assay type: organism-based; conditions: in vivo, 384 h, time 16 day; outline: as §2
[25] = Toxicity in BALB/c nude mouse assessed as change in mean red blood cell hemoglobin concentration at 5 mg/kg, iv administered every two days for 16 days; assay type: organism-based; conditions: in vivo, 384 h, time 16 day; outline: as §2
HCT-116 [26] = assay: Downregulation of ND5 mRNA level in human HCT-116 cells at 0 to 4 uM measured after 48 hrs by qRT-PCR analysis; assay type: functional, cell-based; conditions: dose 0-4 µM

Compound: C(=C\c1ccc2ccccc2[n+]1CCCCCCCC[n+]1c(/C=C/c2ccc(N3CCCCC3)cc2)ccc2ccccc21)/c1ccc(N2CCCCC2)cc1.[I-].[I-]
- Activity (HCT-116 [1]): Dose-Dependent Effect
- ΔTm (Quadruplex DNA [2]): 16.5 °C
- inhibition (HCT-116 [3]): Active
- Activity (Quadruplex DNA [4]): Active
- Activity [5]: Non-Toxic
- Drug uptake [6]: Not Active
- Activity (Cell membrane): Dose-Dependent Effect
- IC50 at 48 h [7]: > 40000 nM
- Activity (HCT-116 [8]): Active
- Activity [9]: Non-Toxic
- ΔTm (Quadruplex DNA [10]): 3.6 °C
- IC50 (LoVo): 13400 nM
- Activity (HFF-1 [11]): inactive
- inhibition at 4 µM (HCT-116 [12]): 100%
- Activity (HCT-116 [13]): Active
- ΔTm (Quadruplex DNA [14]): 11.3 °C
- Activity (HFF-1 [15]): Active
- Activity (HCT-116 [16]): Active
- Kd (DNA [17]): > 2000 nM
- Kd (Quadruplex DNA [18]): 290 nM
- Activity (DNA [19]): inactive
- Kd (Quadruplex DNA [20]): 110 nM
- Activity (HCT-116 [21]): Active
- Kd (DNA [22]): > 4700 nM
- Activity (HCT-116 [23]): Active
- Activity [24]: Non-Toxic
- Activity [25]: Non-Toxic
- Activity (HCT-116 [26]): Active

From ChEMBL document CHEMBL5506013, “Mitochondria-Selective Dicationic Small-Molecule Ligand Targeting G-Quadruplex Structures for Human Colorectal Cancer Therapy” (J Med Chem, 2024)
